Test results published in ChEMBL document CHEMBL4513216, “Probing the Open Global Health Chemical Diversity Library for Multistage-Active Starting Points for Next-Generation Antimalarials” (ACS Infect Dis, 2020).

Experiment: Toxicity liver stage against HepG2, at 10uM
Assay type: cell-based
Parameters: test concentration 10 uM, cell line HepG2-A16-CD81EGFP
Settings: human, HepG2-A16-CD81EGFP cells; read-out: INHIBITION
Procedure, shortened: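 Uninfected HepG2-A16-CD81EGFP cells, 3 × 10^3 per well, 1536-well, plated on prespotted compound at 10 μM final, parasite-free screening media added to match infected plates; puromycin 10 μM positive, DMSO 0.5% negative; run in parallel with 48 h PbLuc assay at 37 °C, 5% CO2; viability by CellTiter-Glo luminescence, normalized to controls.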

| SMILES | cytotoxicity at 10 µM [%] |
| --- | --- |
| CC(=O)N1CCCC(C(=O)Nc2ccccc2Cc2ccccc2)C1 (stereo unspecified) | 3.88 |
| COc1ccc(CNc2c(N3CCN(C)CC3)c(=O)c2=O)cc1 | 2.4 |
| O=C(c1ccc[nH]1)N1CCO[C@H]2CC(COCc3ccccn3)C[C@@H]21 (stereo partly specified) | 0.718 |
| Cc1ccc(CN2CC[C@@H](N(C)C(C)C)[C@@H]2Cc2ccccc2)o1 | -3.52 |
| CCOC1Sc2nnc(C)n2N=C1c1ccc(Cl)cc1 (stereo unspecified) | 11.3 |
| CCc1nn(-c2cc(Oc3ccccc3)nc(C)n2)c(N)c1C#N | 3.62 |
| Cc1noc([C@H]2C[C@H]3OCC[C@H]3N(S(=O)(=O)C3CC3)C2)n1 | -10.5 |
| CCS(=O)(=O)N1CCC(c2nc3ccc(-c4ccccc4)cn3n2)CC1 | -7.41 |
| Cc1cc(C)n(Cc2cccc(C(=O)NCCN3CCOCC3)c2)n1 | -12.8 |
| Cc1cccc(CN2CCOCC2c2[nH]ncc2C)n1 (stereo unspecified) | 6.91 |
| O=C(O)CCCN1C[C@@H](c2ccccc2F)[C@@]2(CCCCC(=O)N2)C1 | 4.6 |
| CCCn1nc(C)c(C(=O)N(C)[C@@H]2CC[C@@H](N3CCCC3)[C@@H]2O)c1C | 2.28 |
| CS(=O)(=O)CCCN1CCSCC1c1ccc(Cl)cc1 (stereo unspecified) | -14.5 |
| CC(C)CNC(=O)C(C)N1CCN(C2CCN(C(C)C)CC2)CC1 (stereo unspecified) | -7.09 |
| O=C(Cn1ccc(=O)[nH]c1=O)NCc1cccnc1OCC(F)(F)F | -5.88 |
| Cc1csc(N(C)C(=O)C2CC(=O)N(c3ccccc3F)C2)n1 (stereo unspecified) | 9.95 |
| CN(C(=O)c1ccncc1)c1ccccc1S(C)(=O)=O | 7.39 |
| Cc1[nH]ncc1C(=O)NCC1CCC2(CC1)OCCO2 | -8.2 |
| Cc1cc(C)n(-c2cncc(NCCNC(=O)c3cccnc3)n2)n1 | 7.45 |
| O=C(CCNS(=O)(=O)c1ccc(F)cc1)NCc1ccoc1 | -6.08 |
| CC(O)CN1CCN(C(=O)c2cnn(-c3ccccc3Cl)c2)CC1 (stereo unspecified) | -8.9 |

| SMILES | cytotoxicity at 10 µM [%] |
| --- | --- |
| Cc1ccc(C2COCCN2C(=O)c2ccc(C#N)cc2)o1 (stereo unspecified) | -5.08 |
| CC1CN(C(=O)Nc2ccc(Cl)c(C(=O)NC3CC3)c2)CC(C)(C)O1 (stereo unspecified) | 6.5 |
| Cc1cc(S(=O)(=O)NC(=O)CCc2cccnc2)c(C)s1 | 8.28 |
| Cc1cc(SC(C)(C)C)ccc1NCC(=O)NC(N)=O | -17.1 |
| Cc1nnc(C(C)N2CCc3[nH]c4ccccc4c3C2)o1 (stereo unspecified) | -9.42 |
| COc1cccc(NC(=O)NCC(Cc2cnn(C)c2)C(N)=O)c1 (stereo unspecified) | -6.52 |
| Cc1noc(C)c1CC(=O)N1CCCN(C)c2ccc(Cl)cc21 | 9.71 |
| CC(C1CC1)N(CC(=O)NCC(F)(F)F)C1CC1 (stereo unspecified) | -4.42 |
| O=S(=O)(Cc1ccccc1)NCCc1nnc2n1CCC2 | 14.5 |
| CN(C)C(=O)CCCS(=O)(=O)Cc1cc(Cl)c2c(c1)OCCO2 | 2.47 |
| COc1ccc(CN(CCC#N)CCN2CCOCC2)c(OC)c1 | -1.39 |
| C[S+]([O-])c1nncn1CC(=O)c1ccc2c(c1)CCO2 (stereo unspecified) | -2.85 |
| COc1ccc(OCC(=O)NS(=O)(=O)c2cc(F)ccc2F)cc1 | -19.5 |
| Cc1ccc(CNCC2CCc3nnc(C(C)C)n3C2)s1 (stereo unspecified) | -4.43 |
| CCOCC(=O)N1CCc2nc(C)nc(NC(C)C)c2CC1 | -98.7 |
| CS(=O)(=O)N1CCC2(CCN(C(=O)c3cccs3)CC2)CC1 | -108 |
| COC1COC2(CCN(S(=O)(=O)c3ccc(F)cc3)CC2)C1 (stereo unspecified) | -95.9 |
| Cc1cnc(N2CCc3onc(COc4cccnc4)c3C2)nc1 | -111 |
| O=C(N1CCCC1)N1CCc2ncnc(C3CCOC3)c2CC1 (stereo unspecified) | 3.45 |
| CS(=O)(=O)NCc1ncn2c1CN(C(=O)CC1CCCC1)CCC2 | 4.79 |
| CCNc1ncc(C(=O)NCc2ccc3nsnc3c2)cn1 | 2.34 |

| SMILES | cytotoxicity at 10 µM [%] |
| --- | --- |
| Cc1ccsc1CN(Cc1ncccc1C(=O)O)C1CC1 | -5.8 |
| O=C1NCC2(CCCN(C(=O)c3c[nH]nc3C3CCCCC3)C2)O1 (stereo unspecified) | 8.72 |
| Cc1c(C(=O)N2C[C@@H](CN(C)CCO)[C@@H](CO)C2)sc2ccccc12 | -11 |
| COCCC1CCCCN1Cc1nc(C2CC2)no1 (stereo unspecified) | 8.53 |
| CC(C)[C@H]1CN(S(C)(=O)=O)C[C@@H]1NC(=O)c1ccnc(N)c1 | 8 |
| CCOc1ccc(OCc2nccc(-c3cc(C(=O)O)ccn3)n2)cc1 | -11.8 |
| CC(C)n1ccnc1C1CCCN(c2ccncc2F)C1 (stereo unspecified) | -4.96 |
| CC(C)c1cc(=O)[nH]c(-c2ccccc2CN2CCCC2C)n1 (stereo unspecified) | 10.4 |
| O[C@@H]1CN(CC2=Cc3cc(Cl)ccc3OC2)CC[C@H]1N1CCCCCC1 | 1.9 |
| COc1cc2c(cc1-c1nc3c(cnn3C(C)C(C)C)[nH]1)OCO2 (stereo unspecified) | 8.61 |
| COc1ccc(C(C(=O)O)N2CCCN(C3CCCC3)CC2)cc1OC (stereo unspecified) | 7.44 |
| CCC(C)NC(=O)CCc1ccc(OCC(F)(F)F)c(OC)c1 (stereo unspecified) | -3.27 |
| OCCn1nccc1C1CCN(CCOc2cccc(F)c2)CC1 | -10.8 |
| CCc1cnc(CN(C(C)=O)C2CCN(CCN3CCCCC3)C2)o1 (stereo unspecified) | -3.63 |
| CCS(=O)(=O)c1ccccc1N1CCC(N)CC1 | 3.03 |
| CN(Cc1noc(C2CC2)n1)C1CCN(CC(=O)N2CCOCC2)C1 (stereo unspecified) | -5.25 |
| CCc1nc(C2CCCN2CCCS(N)(=O)=O)no1 (stereo unspecified) | -6.66 |
| Cc1nc(CCNC(=O)NC(C)Cn2cccn2)cs1 (stereo unspecified) | -1.85 |
| O=C1CC(N(C(=O)c2ccc(Cl)c(Cl)c2)C2CC2)C(=O)N1 (stereo unspecified) | 0.0791 |
| CC(NC(=O)NCCn1ccnc1)c1ccc2c(c1)OCCO2 (stereo unspecified) | -9.44 |
| O=C(CCc1cscn1)N1CCCC(n2cncn2)C1 (stereo unspecified) | -3.81 |

| SMILES | cytotoxicity at 10 µM [%] |
| --- | --- |
| Cc1ccc(CNC(=O)CN2CCCC(Cn3cncn3)C2)cc1 (stereo unspecified) | -11.5 |
| CC(C)C(=O)N(C)CC(=O)Nc1ccc(Br)cn1 | -6.22 |
| c1cnn(CC2CCCCN2Cc2nc(-c3ccoc3)no2)c1 (stereo unspecified) | -5.22 |
| Cc1nc(C(=O)N2CCCC2c2noc(C3CC3)n2)c[nH]1 (stereo unspecified) | -7.06 |
| Cc1cc(NC(=O)CCN2CCCC2Cn2cccn2)no1 (stereo unspecified) | -5.09 |
| CC(NC(=O)Cn1cc(-c2ccccc2)cn1)C1CC1 (stereo unspecified) | 1.36 |
| Cc1noc(CN2CCOC(CN(C)C)C2)n1 (stereo unspecified) | -6.61 |
| O=C(NCC1CCSCC1)N(CCCO)C1CCc2ccccc21 (stereo unspecified) | 5.77 |
| COc1ccc(CN(C)CC(=O)NC2(C)CCS(=O)(=O)C2)cc1F (stereo unspecified) | 7.44 |
| CN(c1ccc(F)c(F)c1)S(=O)(=O)c1cc(C(=O)O)cs1 | -4.89 |
| COc1ccc(C(C)NC(=O)Cn2ccc(=O)n(C)c2=O)cc1OC (stereo unspecified) | -9.09 |
| CCn1cnnc1C1CCN(C(=O)COCCc2ccccc2)CC1 | 0.602 |
| Cc1cc(C[C@@H]2COC[C@H]2NCc2ccc(Br)s2)on1 | 3.6 |
| CN(Cc1ccco1)Cc1cnc2n1CCN(S(C)(=O)=O)CC2 | -2.75 |
| CC(C)c1nn(C)cc1CNC1CCOc2ccccc21 (stereo unspecified) | 0.923 |
| Cc1ccc(CN2CCC3(CC2)C(=O)N(C)c2ccccc23)s1 | -5.68 |
| CC(C)NC(=O)[C@@H]1CC[C@@H]2[C@@H](CCN2Cc2ccc3ccccc3n2)O1 | 3.98 |
| Cc1ncccc1NC(=O)[C@H]1C[C@@H]2CCN(Cc3nccs3)C[C@@H]2O1 | 0.976 |
